Compound activity from PubChem BioAssay.
In the library only some 2.2% were active in any assay of this set; here they are far more common.
Bim-Mcl-1: inhibitors of Bim peptide binding to Mcl-1, primary screen, biochemical, bead-based flow cytometry, multiplex | Induced myeloid leukemia cell differentiation protein Mcl-1 (Homo sapiens), Q07820 | Bim peptide-Mcl-1 binding | inhibition, % at 10 µM | 0.1% of 190,000 active; in the data active = inhibition above about 40%
Target sequence (Q07820 whole entry, looked up): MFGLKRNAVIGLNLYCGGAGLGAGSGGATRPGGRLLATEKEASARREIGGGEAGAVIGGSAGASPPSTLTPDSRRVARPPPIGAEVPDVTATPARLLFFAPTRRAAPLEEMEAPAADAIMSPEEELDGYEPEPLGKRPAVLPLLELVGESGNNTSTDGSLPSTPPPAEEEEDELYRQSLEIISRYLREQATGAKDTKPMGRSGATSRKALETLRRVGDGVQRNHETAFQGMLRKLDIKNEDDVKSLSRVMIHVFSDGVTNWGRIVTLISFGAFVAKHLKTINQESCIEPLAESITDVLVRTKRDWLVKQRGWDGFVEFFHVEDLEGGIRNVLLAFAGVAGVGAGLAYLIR
RBBP9 inhibitor: human RBBP9 inhibitors, primary screen, biochemical, fluorescence polarization, FP-Rh probe, HTS; Serine hydrolase RBBP9 (Homo sapiens), O75884; recombinant RBBP9; inhibition, % at 7.94 µM; 0.2% of 220,000 active;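 active = inhibition above the campaign mean of all tested compounds plus 3 SD, cut at about 14% in these data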
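System: RBBP9 protein / Quantity: 2.5 µM RBBP9 dispensing solution, before mixing / Also added: Serine-hydrolase probe FP-Rh, 375 nM pre-mixing / Dosing: 7.94 µM single dose, 0.794% DMSO / Timing: enzyme-compound preincubation 30 min, then probe labeling 45 min, 25 °C / Signal: FP readout at 525/598 nm / Controls: DMSO-treated enzyme wells and wells lacking RBBP9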
MCL1 BIM primary: inhibitors of MCL1 binding to BIM-BH3, primary screen, biochemical, fluorescence polarization | 0.68% of 320,000 active | inhibition, % at 10.9 µM | AID 2057, 2009 | Induced myeloid leukemia cell differentiation protein Mcl-1 (Homo sapiens), Q07820 | GST-MCL1 / FITC-Bim-BH3 fluorescence polarization;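 active = inhibition above the mean inhibition of all tested compounds plus 3 SD, set per campaign, cut at about 40% in these data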;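 also: higher means more loss of mP so more displacement of Bim peptide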
EBV gp42 inh: Epstein-Barr virus gp42 inhibitors, primary screen, biochemical, uHTS, fluorescence polarization | inhibition, % (tested at 21.74 µM) | 0.42% of 220,000 active | Fluorescence polarization binding assay, mP read-out; in the data active = inhibition above about 50%
Mcl1-Noxa inh: Mcl-1/Noxa binding inhibitors, primary screen, biochemical, TR-FRET, 1536-well | AID 1022, 2008 | 1.5% of 220,000 active | Induced myeloid leukemia cell differentiation protein Mcl-1 (Homo sapiens), Q07820 | TR-FRET Mcl-1/Noxa peptide binding, 2 h | inhibition, % at 21.7 µM;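 active = compounds that cut the protein-peptide binding signal by more than 50% relative to plate controls in a single-dose test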;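 also: His-tagged Mcl-1 with rhodamine Noxa BH3 peptide and terbium anti-His antibody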
Mcl1 Bid PPI: Mcl-1/Bid binding inhibitors, primary screen, biochemical, TR-FRET, 1536-well. inhibition, % at 21.7 µM. 0.97% of 220,000 active. Induced myeloid leukemia cell differentiation protein Mcl-1 (Homo sapiens), Q07820. AID 1021, 2008. TR-FRET Mcl-1/Bid-Dy647 peptide binding;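 active = compounds that cut the binding signal by more than half at the single screening dose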;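 also: His-tagged Mcl-1 with europium anti-His antibody binding Bid BH3 peptide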
Bcl-xL conf: Bcl-xL inhibitors blocking Bim BH3 binding, confirmation, counter-screen for MCL1 inhibitor project, biochemical, fluorescence polarization. GST-Bcl-xL / FITC-Bim BH3 peptide FP binding. shares compounds with MCL1 BIM primary. 54% of 1,700 active. inhibition, % at 10.9 µM;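 active = inhibition above a cutoff equal to the mean inhibition of all tested compounds plus 3 SD, cut at about 30% in these data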
Target sequence (Q07817 whole entry, looked up): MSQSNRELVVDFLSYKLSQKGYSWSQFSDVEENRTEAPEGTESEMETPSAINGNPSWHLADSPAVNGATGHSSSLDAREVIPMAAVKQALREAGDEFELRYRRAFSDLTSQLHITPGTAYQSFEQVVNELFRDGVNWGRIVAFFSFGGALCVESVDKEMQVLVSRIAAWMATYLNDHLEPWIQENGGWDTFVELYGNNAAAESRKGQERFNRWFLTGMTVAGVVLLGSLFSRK
MCL1 inh confirm: inhibitors of MCL1 binding to BIM-BH3, confirmation, biochemical, fluorescence polarization, triplicate | shares compounds with MCL1 BIM primary | GST-MCL1 / FITC-Bim-BH3 fluorescence polarization | inhibition, % at 10.9 µM | AID 2168, 2009 | 61% of 1,700 active;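 active = inhibition above the average of all tested compounds plus 3 SD, cut at about 40% in these data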
Large screens that a line does not name were inactive (follow-up assays come after a bar, where shown).

CCOC(=O)/C(C#N)=C1/C(=O)N(Cc2ccccc2)c2ccccc21	none (no result: MCL1 BIM primary)
COC(=O)c1nc(NC(=O)c2cc(OC)c(OC)c(OC)c2)n[nH]1	none (no result: Bim-Mcl-1, RBBP9 inhibitor, EBV gp42 inh, Mcl1-Noxa inh, Mcl1 Bid PPI)
N=C1C(c2nc3ccccc3[nH]2)=C(O)CN1NC(=O)COc1cccc(F)c1	none
O=C(CCc1nnc(COc2ccccc2)o1)NCc1ccc(Cl)s1	none
O=C1c2ccccc2-c2onc3ccc(NCCCn4ccnc4)c1c23	Bim-Mcl-1 63.0, MCL1 BIM primary active, Mcl1 Bid PPI 59.9 | Bcl-xL conf 181.0 | MCL1 inh confirm 199.8
O=c1cc(-c2ccc(O)cc2)oc2c(O)c(O)c(O)c(O)c12	MCL1 BIM primary 47.4 (no result: Bim-Mcl-1) | Bcl-xL conf inactive | MCL1 inh confirm 54.5
Cc1cc(=O)[nH]c(-n2[nH]c3c(c2=O)CCCC3)n1	MCL1 BIM primary 70.9 | Bcl-xL conf 32.2 | MCL1 inh confirm 40.5
COc1ccc2noc3c2c1C(=O)c1ccccc1-3	MCL1 BIM primary 117.3 (no result: Bim-Mcl-1, RBBP9 inhibitor, EBV gp42 inh, Mcl1-Noxa inh, Mcl1 Bid PPI) | Bcl-xL conf 109.9 | MCL1 inh confirm 120.8
COc1ccc(N2C3=C(CC4=C2CCCC4=O)C(=O)CCC3)cc1	MCL1 BIM primary 77.3 | Bcl-xL conf 32.1 | MCL1 inh confirm inactive
CC(=O)Nc1ccc(Nc2ccc3c4c(cc(=O)n3C)-c3ccccc3C(=O)c24)cc1	MCL1 BIM primary 57.3, Mcl1-Noxa inh 56.5 | Bcl-xL conf 61.1 | MCL1 inh confirm 69.6
CC(C)OC(=O)CC(=O)c1sc2nc3c(cc2c1N)CN(C)CC3	MCL1 BIM primary 98.3, EBV gp42 inh 69.2, Mcl1-Noxa inh 57.0 | Bcl-xL conf 59.9 | MCL1 inh confirm 72.1
COc1ccc(CCNc2ncnc3cc(OC)c(OC)cc23)cc1OC	none (no result: MCL1 BIM primary)
CCOCCc1nnc(NC(=O)CCS(=O)(=O)c2ccccc2)s1	none (no result: Bim-Mcl-1, RBBP9 inhibitor, EBV gp42 inh, Mcl1-Noxa inh, Mcl1 Bid PPI)
COc1ccc(S(=O)(=O)N2CCN(C(=O)C3COc4ccccc4O3)CC2)cc1 (configuration not stated)	MCL1 BIM primary 88.5 (no result: Bim-Mcl-1, RBBP9 inhibitor, EBV gp42 inh, Mcl1-Noxa inh, Mcl1 Bid PPI) | Bcl-xL conf inactive | MCL1 inh confirm 89.9
CC(Oc1cccnc1[N+](=O)[O-])C(=O)Nc1cccc(Cl)c1 (configuration not stated)	none (no result: Bim-Mcl-1, RBBP9 inhibitor, EBV gp42 inh, Mcl1-Noxa inh, Mcl1 Bid PPI)
Cc1nc(-n2[nH]c3c(c2=O)CCCC3)[nH]c(=O)c1Cc1ccccc1	none
Cc1ccc(NC(=S)NNc2ccc(C(=O)O)cc2[N+](=O)[O-])cc1C	none (no result: Bim-Mcl-1, RBBP9 inhibitor, EBV gp42 inh, Mcl1-Noxa inh, Mcl1 Bid PPI)
CCC(CCC(=O)Nc1nncs1)C(=O)O (configuration not stated)	none (no result: MCL1 BIM primary)
COc1ccc(OC)c2c1C(=O)c1ccccc1C2=O	MCL1 BIM primary active, EBV gp42 inh active | Bcl-xL conf active | MCL1 inh confirm active
Cc1ccc(NC(=S)NNc2ccc([N+](=O)[O-])cc2S(=O)(=O)Nc2ccccc2C(=O)O)cc1C	MCL1 BIM primary 39.9, Mcl1-Noxa inh 87.3 | Bcl-xL conf inactive | MCL1 inh confirm inactive
CCN(CC)C(=O)Cn1cc(S(=O)(=O)CC(=O)NC2CCCCC2)c2ccccc21	none
Cc1ccc(S(=O)(=O)N2CCC(C(=O)NC3CC(C)(C)NC(C)(C)C3)CC2)cc1	none (no result: Bim-Mcl-1, RBBP9 inhibitor, EBV gp42 inh, Mcl1-Noxa inh, Mcl1 Bid PPI)
CCN(CC)C(=O)C1CCCN(Cc2ccc3ccccc3c2)C1 (configuration not stated)	none (no result: Bim-Mcl-1, RBBP9 inhibitor, EBV gp42 inh, Mcl1-Noxa inh, Mcl1 Bid PPI)
CCOC(=O)c1sc2nc3c(cc2c1N)COC(C(C)C)C3 (configuration not stated)	none
NS(=O)(=O)c1ccc(NCCCn2ccnc2)c([N+](=O)[O-])c1	none (no result: Bim-Mcl-1, RBBP9 inhibitor, EBV gp42 inh, Mcl1-Noxa inh, Mcl1 Bid PPI)
C=CCc1cccc(/C=N/NC(=O)CNc2cccc3ccccc23)c1O	MCL1 BIM primary 47.3 | Bcl-xL conf inactive | MCL1 inh confirm 53.6
